Measured values taken from article PMC10464598 (RSC Advances, 2023).

molecular target: urease (Canavalia ensiformis, UniProt P07374); experiment: Urease inhibition assay; format: biochemical
In short: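 Test compound was preincubated with urease (enzyme solution 5 U ml−1) in buffer for 10 min at 37 °C. Alkaline and phenolic reagents were then added, and absorbance was read at 625 nm. Thiourea served as the standard inhibitor. Assays were run in triplicate. % inhibition = (A control − A sample)/A control × 100. IC50 was obtained by non-linear regression of % inhibition against concentration.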

Sequence of urease (P07374 whole entry, looked up): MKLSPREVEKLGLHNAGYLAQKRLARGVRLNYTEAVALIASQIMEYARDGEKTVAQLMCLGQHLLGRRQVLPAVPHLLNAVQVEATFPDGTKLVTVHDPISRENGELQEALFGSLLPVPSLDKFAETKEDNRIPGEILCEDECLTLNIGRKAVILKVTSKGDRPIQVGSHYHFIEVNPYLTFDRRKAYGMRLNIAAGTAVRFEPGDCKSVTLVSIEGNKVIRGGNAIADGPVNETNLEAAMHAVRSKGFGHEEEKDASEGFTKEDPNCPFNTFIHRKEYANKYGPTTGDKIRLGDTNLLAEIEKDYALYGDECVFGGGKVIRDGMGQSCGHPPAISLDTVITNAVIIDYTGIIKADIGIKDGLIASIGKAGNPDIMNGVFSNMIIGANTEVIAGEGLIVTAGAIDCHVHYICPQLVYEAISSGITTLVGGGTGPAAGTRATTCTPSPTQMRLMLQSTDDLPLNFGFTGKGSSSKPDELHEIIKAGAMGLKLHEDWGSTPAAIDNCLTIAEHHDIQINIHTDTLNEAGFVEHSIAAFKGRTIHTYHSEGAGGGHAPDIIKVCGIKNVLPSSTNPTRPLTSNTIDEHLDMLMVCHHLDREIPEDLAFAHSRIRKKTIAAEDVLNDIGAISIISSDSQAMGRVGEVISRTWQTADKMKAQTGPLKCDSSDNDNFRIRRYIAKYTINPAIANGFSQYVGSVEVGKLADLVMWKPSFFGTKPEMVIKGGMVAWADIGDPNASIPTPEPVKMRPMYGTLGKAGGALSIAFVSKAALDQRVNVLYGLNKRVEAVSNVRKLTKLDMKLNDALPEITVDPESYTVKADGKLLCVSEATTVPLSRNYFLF

| SMILES | IC50 |
| --- | --- |
| CC(c1ccc(-c2ccccc2)c(F)c1)c1nnc(-c2cccc3ccccc23)o1 (stereo not drawn) [Compound 5, 2-(1-(2-Fluoro-[1,1′-biphenyl]-4-yl)ethyl)-5-(naphthalen-1-yl)-1,3,4-oxadiazole] | 39 ± 1.2 µM |
| CC(c1ccc(-c2ccccc2)c(F)c1)c1nnc(-c2ccc(O)c(O)c2O)o1 (stereo not drawn) [Compound 6, 4-(5-(1-(2-Fluoro-[1,1′-biphenyl]-4-yl)ethyl)-1,3,4-oxadiazol-2-yl) benzene-1,2,3-triol] | 20 ± 0.5 µM |
| CC(c1ccc(-c2ccccc2)c(F)c1)c1nnc(-c2ccccc2N)o1 (stereo not drawn) [Compound 7, 2-(5-(1-(2-Fluoro-[1,1′-biphenyl]-4-yl)ethyl)-1,3,4-oxadiazol-2-yl) aniline] | 16 ± 0.1 µM |
| CC(c1ccc(-c2ccccc2)c(F)c1)c1nnc(-c2cccc([N+](=O)[O-])c2)o1 (stereo not drawn) [Compound 8, 2-(1-(2-Fluoro-[1,1′-biphenyl]-4-yl)ethyl)-5-(3-nitrophenyl)-1,3,4-oxadiazole] | 41 ± 1.2 µM |
| COc1ccc(Br)cc1-c1nnc(C(C)c2ccc(-c3ccccc3)c(F)c2)o1 (stereo not drawn) [Compound 9, 2-(5-Bromo-2-methoxyphenyl)-5-(1-(2-fluoro-[1,1′-biphenyl]-4-yl)ethyl)-1,3,4-oxadiazole] | 72 ± 1.2 µM |
| COc1ccc(-c2nnc(C(C)c3ccc(-c4ccccc4)c(F)c3)o2)c(OC)c1OC (stereo not drawn) [Compound 10, 2-(2,3,4-Trimethoxyphenyl)-5-(1-(2-fluoro-[1,1′-biphenyl]-4-yl)ethyl)-1,3,4-oxadiazole] | 20 ± 0.5 µM |
| CC(c1ccc(-c2ccccc2)c(F)c1)c1nnc(-c2cc([N+](=O)[O-])ccc2Cl)o1 (stereo not drawn) [Compound 11, 2-(2-Chloro-5-nitrophenyl)-5-(1-(2-fluoro-[1,1′-biphenyl]-4-yl)ethyl)-1,3,4-oxadiazole] | 41 ± 1.2 µM |
| CCOc1ccc(-c2nnc(C(C)c3ccc(-c4ccccc4)c(F)c3)o2)c(OC)c1 (stereo not drawn) [Compound 12, 2-(4-Ethoxy-2-methoxyphenyl)-5-(1-(2-fluoro-[1,1′-biphenyl]-4-yl)ethyl)-1,3,4-oxadiazole] | 74 ± 1.3 µM |
| COc1cc(-c2nnc(C(C)c3ccc(-c4ccccc4)c(F)c3)o2)ccc1F (stereo not drawn) [Compound 13, 2-(4-Fluoro-3-methoxyphenyl)-5-(1-(2-fluoro-[1,1′-biphenyl]-4-yl)ethyl)-1,3,4-oxadiazole] | 16 ± 0.9 µM |
| CCOc1cc(-c2nnc(C(C)c3ccc(-c4ccccc4)c(F)c3)o2)ccc1OC (stereo not drawn) [Compound 14, 2-(3-Ethoxy-4-methoxyphenyl)-5-(1-(2-fluoro-[1,1′-biphenyl]-4-yl)ethyl)-1,3,4-oxadiazole] | 35 ± 1.2 µM |
| COc1cccc(OC)c1-c1nnc(C(C)c2ccc(-c3ccccc3)c(F)c2)o1 (stereo not drawn) [Compound 15, 2-(2,6-Dimethoxyphenyl)-5-(1-(2-fluoro-[1,1′-biphenyl]-4-yl)ethyl)-1,3,4-oxadiazole] | 31 ± 1.2 µM |
| CC(c1ccc(-c2ccccc2)c(F)c1)c1nnc(-c2ccc([N+](=O)[O-])cc2)o1 (stereo not drawn) [Compound 16, 2-(1-(2-Fluoro-[1,1′-biphenyl]-4-yl)ethyl)-5-(4-nitrophenyl)-1,3,4-oxadiazole] | 13 ± 0.2 µM |
| COc1ccc(-c2nnc(C(C)c3ccc(-c4ccccc4)c(F)c3)o2)c(Cl)c1OC (stereo not drawn) [Compound 17, 2-(2-Chloro-3,4-dimethoxyphenyl)-5-(1-(2-fluoro-[1,1′-biphenyl]-4-yl)ethyl)-1,3,4-oxadiazole] | 36 ± 1.2 µM |
| COc1cc(-c2nnc(C(C)c3ccc(-c4ccccc4)c(F)c3)o2)ccc1Oc1ccccc1 (stereo not drawn) [Compound 19, 2-(1-(2-Fluoro-[1,1′-biphenyl]-4-yl)ethyl)-5-(3-methoxy-4-phenoxyphenyl)-1,3,4-oxadiazole] | 16 ± 0.3 µM |
| COc1ccccc1-c1nnc(C(C)c2ccc(-c3ccccc3)c(F)c2)o1 (stereo not drawn) [Compound 20, 2-(1-(2-Fluoro-[1,1′-biphenyl]-4-yl)ethyl)-5-(2-methoxyphenyl)-1,3,4-oxadiazole] | 12 ± 0.9 µM |
| CC(c1ccc(-c2ccccc2)c(F)c1)c1nnc(-c2ccc(Br)cc2)o1 (stereo not drawn) [Compound 21, 2-(4-Bromophenyl)-5-(1-(2-fluoro-[1,1′-biphenyl]-4-yl)ethyl)-1,3,4-oxadiazole] | 13 ± 0.2 µM |
| COc1ccc(-c2nnc(C(C)c3ccc(-c4ccccc4)c(F)c3)o2)c(F)c1 (stereo not drawn) [Compound 22, 2-(2-Fluoro-4-methoxyphenyl)-5-(1-(2-fluoro-[1,1′-biphenyl]-4-yl)ethyl)-1,3,4-oxadiazole] | 31 ± 1.4 µM |
| COc1cc(-c2nnc(C(C)c3ccc(-c4ccccc4)c(F)c3)o2)cc(OC)c1Br (stereo not drawn) [Compound 23, 2-(4-Bromo-3,5-dimethoxyphenyl)-5-(1-(2-fluoro-[1,1′-biphenyl]-4-yl)ethyl)-1,3,4-oxadiazole] | 37 ± 1.4 µM |
| CC(c1ccc(-c2ccccc2)c(F)c1)c1nnc(-c2ccc(Br)cc2F)o1 (stereo not drawn) [Compound 24, 2-(4-Bromo-2-fluorophenyl)-5-(1-(2-fluoro-[1,1′-biphenyl]-4-yl)ethyl)-1,3,4-oxadiazole] | 13 ± 0.1 µM |
| COc1ccc(OC)c(-c2nnc(C(C)c3ccc(-c4ccccc4)c(F)c3)o2)c1 (stereo not drawn) [Compound 25, 2-(2,5-Dimethoxyphenyl)-5-(1-(2-fluoro-[1,1′-biphenyl]-4-yl)ethyl)-1,3,4-oxadiazole] | 35 ± 1.5 µM |
| CC(c1ccc(-c2ccccc2)c(F)c1)c1nnc(-c2cccc(C(F)(F)F)c2)o1 (stereo not drawn) [Compound 26, 2-(1-(2-Fluoro-[1,1′-biphenyl]-4-yl)ethyl)-5-(3-(trifluoromethyl)phenyl)-1,3,4-oxadiazole] | 12 ± 0.1 µM |
| CSc1ccc(-c2nnc(C(C)c3ccc(-c4ccccc4)c(F)c3)o2)cc1 (stereo not drawn) [Compound 27, 2-(1-(2-Fluoro-[1,1′-biphenyl]-4-yl)ethyl)-5-(4-(methylthio)phenyl)-1,3,4-oxadiazole] | 34 ± 2.4 µM |
| CC(c1ccc(-c2ccccc2)c(F)c1)c1nnc(-c2ccc(O)c(Br)c2)o1 (stereo not drawn) [Compound 28, 2-Bromo-4-(5-(1-(2-fluoro-[1,1′-biphenyl]-4-yl)ethyl)-1,3,4-oxadiazol-2-yl)phenol] | 14 ± 0.3 µM |
| CC(c1ccc(-c2ccccc2)c(F)c1)c1nnc(-c2ccc(-c3ccccc3)c(F)c2)o1 (stereo not drawn) [Compound 29, 2-(2-Fluoro-[1,1′-biphenyl]-4-yl)-5-(1-(2-fluoro-[1,1′-biphenyl]-4-yl)ethyl)-1,3,4-oxadiazole] | 41 ± 1.4 µM |
| Cc1ccc(-c2nnc(C(C)c3ccc(-c4ccccc4)c(F)c3)o2)s1 (stereo not drawn) [Compound 30, 2-(1-(2-Fluoro-[1,1′-biphenyl]-4-yl)ethyl)-5-(5-methylthiophen-2-yl)-1,3,4-oxadiazole] | 12 ± 0.1 µM |
| CC(c1ccc(-c2ccccc2)c(F)c1)c1nnc(-c2cccc(O)c2O)o1 (stereo not drawn) [Compound 31, 3-(5-(1-(2-Fluoro-[1,1′-biphenyl]-4-yl)ethyl)-1,3,4-oxadiazol-2-yl)benzene-1,2-diol] | 15 ± 0.3 µM |
| CC(c1ccc(-c2ccccc2)c(F)c1)c1nnc(-c2ccccc2[N+](=O)[O-])o1 (stereo not drawn) [Compound 32, 2-(1-(2-Fluoro-[1,1′-biphenyl]-4-yl)ethyl)-5-(2-nitrophenyl)-1,3,4-oxadiazole] | 15 ± 0.3 µM |
